# Compound activity: PubChem BioAssay, Johns Hopkins Ion Channel Center
# RGS4 act – RGS4 potentiation or activation | B-score at 10 µM | HEK293 M3R/inducible RGS4, carbachol calcium flux Fluo4; hits give low values | actives 0.92% (n = 310,000);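 active = B-score of the integrated calcium signal more than 4 SD below the library mean, with starting fluorescence not abnormally high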;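 also: negative B-score means reduced calcium response which marks RGS4 activation or potentiation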
#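 test system = HEK293 cells with stable M3R and inducible RGS4 | schedule = recording 10 s baseline at 1 Hz, 100 s post-agonist | technique = Fluo4-AM (2 µM) calcium-flux fluorescence, kinetic read | measure = Agonist-evoked peak-minus-minimum fluorescence over baseline, integrated ratio, B score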
# RGS4 inh – inhibitors of human RGS4 | P49798 | HEK293 M3R/RGS4 inducible, Fluo-4 calcium flux; hits give high values; triggered by carbachol at its EC20 | B-score at 10 µM | actives 0.45% (n = 310,000);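 active = B-score, a plate-corrected calcium signal, over three deviations above library mean, with baseline fluorescence within five deviations of library mean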;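 also: RGS4 expression induced by doxycycline in cells with stable M3 receptor; B-score is computed from the integrated fluorescence ratio over baseline after carbachol; higher B-score means a larger calcium signal and so more RGS4 inhibition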
# Target sequence (P49798 whole entry, looked up): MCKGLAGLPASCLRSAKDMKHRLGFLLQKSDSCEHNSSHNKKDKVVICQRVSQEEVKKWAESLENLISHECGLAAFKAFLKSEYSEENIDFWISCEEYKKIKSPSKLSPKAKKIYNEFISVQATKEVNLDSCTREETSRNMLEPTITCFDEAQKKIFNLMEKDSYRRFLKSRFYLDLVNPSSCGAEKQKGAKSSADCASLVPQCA
# MrgX1 agonist – human MrgX1 receptor agonism, primary screen; actives 0.44% (n = 310,000); AID 588627; MrgX1-HEK293 cells, Fluo-4 calcium fluorescence, agonist mode; hits give high values; Q96LB2; B-score at 10 µM;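 active = calcium response B-score plate-corrected fluorescence ratio at least 3 library SD, with starting fluorescence B-score inside 5 SD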
# Target sequence (Q96LB2 whole entry, looked up): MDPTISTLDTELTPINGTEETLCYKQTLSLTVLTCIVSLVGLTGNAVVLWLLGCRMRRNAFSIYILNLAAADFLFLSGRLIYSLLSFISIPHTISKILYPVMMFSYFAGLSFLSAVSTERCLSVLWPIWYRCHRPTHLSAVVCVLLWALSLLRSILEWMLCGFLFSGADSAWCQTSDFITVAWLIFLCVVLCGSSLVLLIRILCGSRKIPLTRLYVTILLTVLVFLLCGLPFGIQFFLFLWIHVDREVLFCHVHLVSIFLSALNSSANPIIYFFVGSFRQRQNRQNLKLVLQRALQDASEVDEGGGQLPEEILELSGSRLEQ
#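 Material: MrgX1-expressing HEK293 cells / Dosing: compound as first of three additions / Incubation: overnight seeding, then 1 h dark dye loading / Signal: Fluo-4 NW calcium fluorescence / Evaluation: B-scored fluorescence response ratio / Benchmarks: positive and negative control wells on each plate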
# MrgX1 antagonist – antagonists of human MrgX1 receptor. Q96LB2. MRGX1-HEK293 calcium flux, Fluo-4, BAM8-22 antagonism; hits give low values. B-score at 10 µM. actives 1.3% (n = 310,000);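 active = calcium-response B-score plate-corrected more than 3 library SD below zero, starting fluorescence within 5 deviations, no agonist response on first addition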;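 also: peak minus trough fluorescence over baseline after final BAM8-22 challenge near maximal dose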
# MrgX1 PAM – allosterically activates human MrgX1 receptor signaling | actives 0.63% (n = 310,000) | AID 588675 | B-score at 10 µM | Q96LB2 | MrgX1-HEK293, Fluo-4 calcium flux, FDSS; hits give high values;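 active = plate-corrected calcium response at least 3 library SD above typical, normal starting fluorescence, not activating the receptor alone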;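 also: compound read alongside a low EC10 to EC30 dose of BAM8-22 agonist; peak minus trough fluorescence over baseline measured at the second addition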
# MrgX1 ag reconf – reconfirmed activator of human MrgX1 receptor signaling; shares compounds with MrgX1 agonist; actives 78% (n = 600); MrgX1-HEK293, Fluo-4 calcium fluorescence, FDSS; AID 602412; activation, % at 10 µM;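 active = calcium signal rise, corrected for plate position, at least 3 library SD high, with starting brightness within 5 such deviations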
# HEK293 Ca flux – activity in parental HEK293 cells lacking MrgX1; shares compounds with MrgX1 antagonist; Fluo-4 calcium fluorescence, FDSS; fluorescence ratio F(max-min)/F0 at 10 µM; actives 2% (n = 4,000); AID 624111;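 active = duplicate-averaged calcium fluorescence ratio at least three times the standard deviation of buffer wells, a nonspecific response in parental cells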
# HEK293 Ca counter – counter-screen for MrgX1 allosteric activators: effect in parental HEK293 cells; shares compounds with MrgX1 antagonist; parental HEK293 calcium flux, Fluo-4 fluorescence ratio; hits give high values; fluorescence ratio F(max-min)/F0 at 10 µM; actives 0.4% (n = 4,000); AID 624114;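 active = calcium fluorescence ratio, averaged over duplicates, at least 3 SD of the buffer-well ratio, meaning a nonspecific response in receptor-free cells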;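 also: untransfected parental HEK293 lacking MrgX1 used as counterscreen for MrgX1 allosteric activators; fluorescence change taken during the second addition on a kinetic imager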
# HEK293 Ca cntr2 – counter-screen for MrgX1 activators: effect in parental HEK293 cells | fluorescence ratio F(max-min)/F0 at 10 µM | Fluo-4 calcium fluorescence (FDSS); hits give high values | shares compounds with MrgX1 antagonist | actives 8.7% (n = 4,000);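 active = calcium fluorescence ratio at least three times the spread of buffer wells, meaning a non-specific response in parental cells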
# * hit, by the source's call; i = inactive; nt = not tested or not shown. Sampled rows, rich in hits. Any-hit rate of the full collection: about 3.5%.
SMILES,RGS4 act,RGS4 inh,MrgX1 agonist,MrgX1 antagonist,MrgX1 PAM,MrgX1 ag reconf,HEK293 Ca flux,HEK293 Ca counter,HEK293 Ca cntr2
O=C1/C(=C/c2ccc(O)cc2)SC(=S)N1Cc1cccnc1,i,i,i,i,i,nt,nt,nt,nt
COC(=O)c1sccc1NC(=O)CC1C(=O)NCCN1C(=O)Nc1ccc(C(F)(F)F)cc1 (stereo not drawn),i,i,i,i,i,nt,nt,nt,nt
Cc1cccc(NS(=O)(=O)c2cc3c(cc2C)NC(=O)CO3)c1,i,i,i,i,i,nt,nt,nt,nt
CCOc1cc(/C=C2\C(=O)N(c3ccc(C(N)=O)cc3)N=C2C)ccc1OC(=O)c1cccs1,i,i,i,i,i,nt,nt,nt,nt
Cc1ccc(OCCN(C)C(=O)C2CCC(=O)N(CCCN3CCCC3=O)C2)cc1 (stereo not drawn),i,i,i,i,i,nt,nt,nt,nt
Cc1cccc(CCN2C(Nc3ccccc3)=NC[C@@H]2CC(C)C)c1,nt,nt,114*,i,i,586%*,i,i,101*
CN(C)/C=N/NC(=O)C1Cc2c(ccc3ccccc23)O1 (stereo not drawn),i,i,i,i,i,nt,nt,nt,nt
Cc1nn(CC(C)C)c(Cl)c1C(=O)N(c1ccc(Cl)cc1F)S(C)(=O)=O,i,i,i,i,i,nt,nt,nt,nt
Cc1ccc(CNc2ccc3c(c2)ncn3C(C)C)cc1,i,i,33*,i,i,352%*,i,i,80*
COc1ccc(OCC(=O)NNC(=S)NC(=O)c2ccc([N+](=O)[O-])cc2)cc1,i,i,i,i,i,nt,nt,nt,nt
Cc1ccc(-n2c(CCC(=O)O)ccc2-c2cccs2)cc1C,i,i,29*,i,i,216%*,i,i,i
N#CC1=C(N)Oc2cc(N)ccc2C1c1ccccc1Cl (stereo not drawn),i,i,29*,i,i,i,i,i,i
Cc1cc2nc3ccc(N(C)C)cc3nc2cc1N,i,i,26*,i,i,259%*,i,i,i
CCCOc1ccc(C(=O)NNC(=S)NC(=O)c2cccs2)cc1,-8.6*,i,110*,i,i,496%*,i,i,104*
COC(=O)Cn1c(=O)c2c(n(Cc3ccccc3)c1=O)N/C(=C/c1ccc(Br)cc1)C2=O,i,i,45*,i,i,383%*,i,i,72*
CCN(CC)C(=O)c1ccc(S(=O)(=O)c2ccccc2)cc1,i,i,i,i,i,nt,nt,nt,nt
CC(C)OC(=O)CSc1nnc(-c2ccncc2)n1N,i,i,41*,i,i,i,i,i,i
CC(=O)Nc1ccc(N=Nc2ccc(O)cc2)cc1,i,i,i,i,i,nt,nt,nt,nt
Cc1cc(-c2nn(-c3ccccc3F)cc2CN2CCN(c3ccncc3)CC2)c(C)s1,i,i,56*,i,i,268%*,i,i,i
COc1ccccc1Cn1c(=S)[nH]c2ccc(F)cc2c1=O,i,i,i,i,i,nt,nt,nt,nt
Cc1ccc(S(=O)(=O)NC(C)C(=O)NC(C)c2cccs2)cc1 (stereo not drawn),i,i,i,i,i,nt,nt,nt,nt
Cc1ccc(-n2nc(C)c3c2OC(N)=C(C#N)C3c2ccccc2F)cc1 (stereo not drawn),i,i,27*,i,i,163%*,i,i,i
CC(=O)c1c(C)[nH]c(C(=O)NCC2CCCCC2)c1C,i,i,i,i,i,nt,nt,nt,nt
Cc1cc(Nc2cc(Cl)cc(Cl)c2)nc(N)n1,i,i,40*,i,i,243%*,i,i,i
S=C(NCCc1c[nH]c2ccccc12)NC1CCCCC1,i,i,i,i,i,nt,nt,nt,nt
SMILES,RGS4 act,RGS4 inh,MrgX1 agonist,MrgX1 antagonist,MrgX1 PAM,MrgX1 ag reconf,HEK293 Ca flux,HEK293 Ca counter,HEK293 Ca cntr2
COC(=O)c1cc(NC2c3ccccc3C(=O)N2Cc2ccco2)cc(C(=O)OC)c1 (stereo not drawn),nt,nt,i,i,i,nt,nt,nt,nt
Cc1ccc(-c2nc(CN(Cc3c(C)nn(C)c3C)C(C)C)c(C)o2)o1,i,i,i,i,i,nt,nt,nt,nt
O=C1CC(O)(C(F)(F)F)Oc2c1ccc1ccccc21 (stereo not drawn),i,i,90*,i,i,565%*,i,i,103*
CCNC(=S)NNC(=O)c1cc(-c2ccc(OCC)cc2)nc2ccccc12,i,i,i,i,i,nt,nt,nt,nt
c1ccc(Cn2c[n+](Cc3ccccc3)cn2)cc1,i,i,i,i,i,nt,nt,nt,nt
COc1ccc(Cl)cc1NC(=O)CSc1nnc(Cc2ccc(C)cc2)c(=O)[nH]1,i,i,36*,i,i,160%*,i,i,i
CCC(=O)N1CCc2cc(Br)cc(S(=O)(=O)N3CCC(C(=O)NC(C)C)CC3)c21,i,i,i,i,i,nt,nt,nt,nt
COC(=O)c1ccccc1NC(=S)NC(=O)c1ccc(C)cc1,i,i,37*,i,i,i,i,i,i
COc1cc(-c2cc(OC)c3c(C)oc(C)c3c(=O)c2)ccc1O,i,i,30*,i,i,175%*,i,i,i
COc1ccccc1NS(=O)(=O)c1cc(C(=O)NCCC(C)C)ccc1F,i,i,35*,i,i,313%*,i,i,101*
O=C(N/N=C/c1cccc([N+](=O)[O-])c1O)C(O)(c1ccccc1)c1ccccc1,i,i,66*,i,i,116%*,i,i,i
O=C(O)Cc1sc(Nc2ccc(F)cc2)nc1-c1cccs1,i,i,32*,i,i,i,i,i,i
CN(C(=O)Nc1ccccc1)C1CCCc2ccccc21 (stereo not drawn),i,i,i,i,i,nt,nt,nt,nt
Cc1cc(N2CCCC2)ccc1/C=C1/C(=O)N(C)C(=S)N1C,i,i,i,i,i,nt,nt,nt,nt
O=C(Nc1nc(-c2cccc([N+](=O)[O-])c2)cs1)C(c1ccccc1)c1ccccc1,i,i,i,i,i,nt,nt,nt,nt
CCN(CC(=O)NCc1ccc(Cl)cc1)C(=O)COc1ccc(Cl)cc1Br,i,i,i,i,i,nt,nt,nt,nt
